Screens deposited in PubChem by Johns Hopkins Ion Channel Center.
RGS4 act – RGS4 potentiators or activators, primary screen, cell-based, HEK293 M3R inducible RGS4, calcium flux; carbachol calcium flux Fluo4; stronger effect = lower value; B-score at 10 µM; actives 0.92% (n = 310,000);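 active = B-score of the integrated calcium signal more than 4 SD below the library mean, with starting fluorescence not abnormally high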;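 note: negative B-score means reduced calcium response which marks RGS4 activation or potentiation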
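System: HEK293 FlpIn-TREx cells, stable M3R, doxycycline-inducible RGS4. Timing: overnight RGS4 induction, 30 min dye load 37 °C, 20 min compound RT. Also added: carbachol, ECmax concentration. Measured by: Fluo4 fluorescence kinetic imaging of calcium. Evaluation: integrated calcium ratio converted to B score.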
RGS4 inh – RGS4 inhibitors, primary screen, cell-based, HEK293 M3R inducible RGS4, calcium flux; AID 463165, 2010; actives 0.45% (n = 310,000); Regulator of G-protein signaling 4 (Homo sapiens), P49798; B-score at 10 µM; Fluo-4 calcium flux; stronger effect = higher value; triggered by carbachol at its EC20;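 active = B-score, a plate-corrected calcium signal, over three deviations above library mean, with baseline fluorescence within five deviations of library mean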;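 note: RGS4 expression induced by doxycycline in cells with stable M3 receptor; B-score is computed from the integrated fluorescence ratio over baseline after carbachol; higher B-score means a larger calcium signal and so more RGS4 inhibition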
Target sequence (P49798 whole entry, looked up): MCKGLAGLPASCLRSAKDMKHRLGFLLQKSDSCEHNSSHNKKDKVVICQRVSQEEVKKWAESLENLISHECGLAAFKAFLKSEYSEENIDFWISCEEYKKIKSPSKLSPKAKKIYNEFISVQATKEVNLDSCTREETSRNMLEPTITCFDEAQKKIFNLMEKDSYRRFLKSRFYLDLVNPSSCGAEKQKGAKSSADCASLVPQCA
MrgX1 ag – agonists of human MrgX1 receptor, primary screen, HEK293 cells, Fluo-4 calcium flux | AID 588627, 2011 | Fluo-4 calcium fluorescence, agonist mode; stronger effect = higher value | actives 0.44% (n = 310,000) | Mas-related G-protein coupled receptor member X1 (Homo sapiens), Q96LB2 | B-score at 10 µM;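 active = calcium response B-score plate-corrected fluorescence ratio at least 3 library SD, with starting fluorescence B-score inside 5 SD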
Target sequence (Q96LB2 whole entry, looked up): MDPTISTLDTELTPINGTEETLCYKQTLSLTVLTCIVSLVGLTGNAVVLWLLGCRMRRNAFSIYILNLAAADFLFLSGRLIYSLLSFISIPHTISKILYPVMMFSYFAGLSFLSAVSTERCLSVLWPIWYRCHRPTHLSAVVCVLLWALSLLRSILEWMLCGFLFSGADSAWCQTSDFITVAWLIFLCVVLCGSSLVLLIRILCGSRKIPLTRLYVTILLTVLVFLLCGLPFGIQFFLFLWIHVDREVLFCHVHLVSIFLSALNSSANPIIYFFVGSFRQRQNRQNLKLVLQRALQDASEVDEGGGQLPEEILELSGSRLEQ
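Test system: HEK293 cells stably expressing human MrgX1 receptor; Input: fifteen thousand cells per well; Dosing: compound delivered in addition one of three; Schedule: overnight seeding, then 1 h dark dye loading; Technique: Fluo-4 NW calcium fluorescence; Measure: B-scored fluorescence response ratio; Controls: positive and negative controls per plate.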
MrgX1 PAM – positive allosteric modulators of MrgX1, primary screen, HEK293 cells, Fluo-4 calcium flux; Mas-related G-protein coupled receptor member X1 (Homo sapiens), Q96LB2; FDSS; stronger effect = higher value; B-score at 10 µM; actives 0.63% (n = 310,000); AID 588675, 2011;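 active = plate-corrected calcium response at least 3 library SD above typical, normal starting fluorescence, not activating the receptor alone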;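 note: compound read alongside a low EC10 to EC30 dose of BAM8-22 agonist; peak minus trough fluorescence over baseline measured at the second addition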
MrgX1 antagonist – antagonists of human MrgX1 receptor, primary screen, HEK293 cells, Fluo-4 calcium flux; Mas-related G-protein coupled receptor member X1 (Homo sapiens), Q96LB2; BAM8-22 antagonism; stronger effect = lower value; B-score at 10 µM; actives 1.3% (n = 310,000); AID 588676, 2011;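 active = calcium-response B-score plate-corrected more than 3 library SD below zero, starting fluorescence within 5 deviations, no agonist response on first addition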;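 note: peak minus trough fluorescence over baseline after final BAM8-22 challenge near maximal dose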
MrgX1 allo conf – MrgX1 positive allosteric modulators, duplicate retest, confirmation, HEK293 cells, Fluo-4 calcium flux; shares compounds with MrgX1 PAM; Fluo-4 calcium fluorescence, FDSS; activation (ratio percentage), % at 10 µM; actives 13% (n = 1,200); AID 602413, 2012;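 active = ratio at least 3 SD above the weak peptide control, stable starting fluorescence, no direct agonism earlier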;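 note: compound followed by low BAM8-22 agonist challenge near EC20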
HEK293 Ca flux – nonspecific calcium signal in parental HEK293, confirmation, counter-screen for MrgX1 antagonist project, parental HEK293 cells, Fluo-4 calcium flux | shares compounds with MrgX1 antagonist | Fluo-4 calcium fluorescence, FDSS | fluorescence ratio F(max-min)/F0 at 10 µM | actives 2% (n = 4,000);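 active = duplicate-averaged calcium fluorescence ratio at least three times the standard deviation of buffer wells, a nonspecific response in parental cells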
HEK293 Ca counter – calcium response in parental HEK293 cells, primary screen, counter-screen for MrgX1 allosteric activator project, cell-based, Fluo-4 calcium flux, duplicate | actives 0.4% (n = 4,000) | Fluo-4 fluorescence ratio; stronger effect = higher value | shares compounds with MrgX1 antagonist | AID 624114, 2012 | fluorescence ratio F(max-min)/F0 at 10 µM;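 active = calcium fluorescence ratio, averaged over duplicates, at least 3 SD of the buffer-well ratio, meaning a nonspecific response in receptor-free cells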;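 note: untransfected parental HEK293 lacking MrgX1 used as counterscreen for MrgX1 allosteric activators; fluorescence change taken during the second addition on a kinetic imager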
HEK293 Ca cntr2 – calcium response in parental HEK293 cells, primary screen, counter-screen for MrgX1 agonist project, cell-based, Fluo-4 calcium flux, duplicate, agonist mode. shares compounds with MrgX1 antagonist. Fluo-4 calcium fluorescence (FDSS); stronger effect = higher value. fluorescence ratio F(max-min)/F0 at 10 µM. actives 8.7% (n = 4,000);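 active = calcium fluorescence ratio at least three times the spread of buffer wells, meaning a non-specific response in parental cells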
Of the large screens only hits and unclear results are named; the others gave an inactive call (follow-up assays come after a bar, where shown); ! = not active in a repeat. An excerpt weighted towards active compounds, which were near 3.5% of everything screened.

COc1cc(-c2nnc(CSc3nnc(Nc4ccc(C(C)C)cc4)s3)o2)cc(OC)c1OC	none
Nc1nc(-c2ccc(Br)cc2)cs1	none
Cc1cc(C)n(C(=O)CNc2ccc(C)c(C)c2)n1	MrgX1 PAM 8.6 | MrgX1 allo conf inactive | HEK293 Ca flux inactive | HEK293 Ca counter inactive | HEK293 Ca cntr2 inactive
Cc1cc2nc(-c3ccc(SCC(=O)Nc4ccc(S(=O)(=O)N5CCCC5)cc4)nc3)[nH]c2cc1C	none
CCN(CC)c1ccc(-c2sc(Nc3ccccc3)n[n+]2-c2ccc(F)cc2)cc1	none
N#CCCN(Cc1ccccc1)S(=O)(=O)c1cccs1	none
Cc1ccnc(NC(=O)c2cccc(NC(=O)c3ccccc3C)c2)c1	none
Cc1ccc(NC(=S)NNC(=O)CSc2nc3ccccc3c(=O)n2-c2ccc(C)cc2)cc1	MrgX1 PAM 20.7 | MrgX1 allo conf inactive | HEK293 Ca flux inactive | HEK293 Ca counter inactive | HEK293 Ca cntr2 inactive
FC(F)(F)c1cc(C(F)(F)F)c2ccc(N3CCN(c4ccc(Cl)cc4)CC3)nc2n1	none
CN(C)S(=O)(=O)c1ccc(Cl)c(NC(=O)COC(=O)CN2C(=O)C3CCCCC3C2=O)c1 (configuration not stated)	MrgX1 PAM 9 | MrgX1 allo conf inactive | HEK293 Ca flux inactive | HEK293 Ca counter inactive | HEK293 Ca cntr2 inactive
CCOc1c(Br)cc(CNc2ccc3c(c2)OCCO3)cc1OC	none
O=C(NC12CC3CC(CC(C3)C1)C2)c1cc(F)c(F)c(F)c1F	MrgX1 PAM 6.57 | MrgX1 allo conf inactive | HEK293 Ca flux inactive | HEK293 Ca counter inactive | HEK293 Ca cntr2 inactive
CC(=O)c1ccc(NC(=O)Nc2ccc3c(c2)nc(C)n3C)cc1	MrgX1 PAM 8.8 | MrgX1 allo conf inactive | HEK293 Ca flux inactive | HEK293 Ca counter inactive | HEK293 Ca cntr2 inactive
Cc1ccccc1Oc1ncnc2sccc12	MrgX1 PAM 8.4 | MrgX1 allo conf 11% | HEK293 Ca flux inactive | HEK293 Ca counter inactive | HEK293 Ca cntr2 inactive
Cc1n[nH]c(C)c1S(=O)(=O)N1CCc2ccccc2C1	MrgX1 PAM 8.4 | MrgX1 allo conf inactive | HEK293 Ca flux inactive | HEK293 Ca counter inactive | HEK293 Ca cntr2 inactive
COc1ccc(CCC(=O)N2CCN(c3ccc([N+](=O)[O-])cc3)CC2)cc1OC	none
CCN1CCN(c2nc(C)c3c(n2)CC(C)CC3=O)CC1 (configuration not stated)	MrgX1 PAM 8.03 | MrgX1 allo conf inactive | HEK293 Ca flux inactive | HEK293 Ca counter inactive | HEK293 Ca cntr2 inactive
Fc1ccccc1NC(=S)N(CCN1CCCCC1)Cc1ccco1	MrgX1 PAM 11 | MrgX1 allo conf inactive | HEK293 Ca flux inactive | HEK293 Ca counter inactive | HEK293 Ca cntr2 inactive
COc1ccc(Cc2nc3ccccc3c(=O)n2N)cc1OC	none
COc1ccc(C2(C(F)(F)F)NC(=O)N(C)C(=O)N2C)cc1 (configuration not stated)	none
Oc1ccc(Oc2ncc(Cl)cc2Cl)cc1	MrgX1 PAM 8.8 | MrgX1 allo conf inactive | HEK293 Ca flux inactive | HEK293 Ca counter inactive | HEK293 Ca cntr2 inactive
COc1ccc(C2=C(Nc3ccc(C)cc3)c3ccccc3C2=O)cc1	MrgX1 PAM 11 | MrgX1 allo conf inactive | HEK293 Ca flux inactive | HEK293 Ca counter inactive | HEK293 Ca cntr2 inactive
COc1ccc(-n2c(=O)c3c(C)c(C)sc3n(Cc3ccc(F)cc3)c2=O)c(OC)c1	none
CC1CCCC(NC(=O)CN2C(=O)c3cccnc3Oc3ccc(Cl)cc32)C1C (configuration not stated)	MrgX1 PAM 11 | MrgX1 allo conf inactive | HEK293 Ca flux inactive | HEK293 Ca counter inactive | HEK293 Ca cntr2 77.8
O=C(Cn1cc2c(n1)CCCCC2)Nc1ccccc1Br	MrgX1 PAM 9.3 | MrgX1 allo conf 23% | HEK293 Ca flux inactive | HEK293 Ca counter inactive | HEK293 Ca cntr2 inactive
Cc1sc2ncnc(NCCCO)c2c1C	none
CCN1CCN(C(=S)Nc2cc(S(=O)(=O)N(CC)CC)ccc2C)CC1	none
CCOC(=O)c1cnc(/N=C/N(C)C)s1	none
Cc1cccc(N=C2CSC(=O)N2)c1	MrgX1 PAM 7.4 | MrgX1 allo conf inactive | HEK293 Ca flux inactive | HEK293 Ca counter inactive | HEK293 Ca cntr2 inactive
Cc1cccc(NC2SC(=O)NC2=O)c1 (configuration not stated)	none
CN(C)S(=O)(=O)c1cccc(C(=O)NCc2cccs2)c1	none
Oc1ccc(C2CNCCc3c2cc(O)c(O)c3Cl)cc1 (configuration not stated)	MrgX1 PAM 6.7! | MrgX1 allo conf inactive | HEK293 Ca flux inactive | HEK293 Ca counter inactive | HEK293 Ca cntr2 inactive
O=C(c1cccs1)N1CCC(c2nc3c(nnn3Cc3c(Cl)cccc3Cl)c(=O)[nH]2)CC1	none
COc1ccc(NCC(=O)Nc2ccc(Br)cc2F)c(OC)c1	MrgX1 PAM 9.2 | MrgX1 allo conf inactive | HEK293 Ca flux inactive | HEK293 Ca counter inactive | HEK293 Ca cntr2 inactive
Oc1ccc(NC(=S)Nc2ccc(O)cc2)cc1	MrgX1 PAM 10.3 | MrgX1 allo conf inactive | HEK293 Ca flux inactive | HEK293 Ca counter inactive | HEK293 Ca cntr2 inactive
COCc1cc(SC2CCCCC2)nc(C)n1	MrgX1 PAM 14.7 | MrgX1 allo conf inactive | HEK293 Ca flux inactive | HEK293 Ca counter inactive | HEK293 Ca cntr2 inactive
COc1ccc(/C=C2\SC(=S)N(CC3CCCO3)C2=O)cc1 (configuration not stated)	none
CC(=O)CSc1nnc(-c2ccc(S(=O)(=O)N3CCCC3)cc2)n1C	none
Cc1ccc(C(=O)Nc2ccc3cn[nH]c3c2)cc1S(=O)(=O)N1CCCCC1	none
COc1cccc(/C=N/NC(=O)CSc2nnc(C)n2-c2ccccc2)c1OC	none
